Data taken from ChEMBL document CHEMBL1933038 (Bioorg Med Chem Lett, 2012).

Legend:
Histamine H4 receptor [1] = biological target: T1, Histamine H4 receptor (Homo sapiens, UniProt Q9H3N8)
Histamine H4 receptor [2] = biological target: T1, Histamine H4 receptor; assay: Displacement of [3H]histamine from human H4 receptor expressed in HEK cell membranes; parameters: species or system HEK293
Histamine H3 receptor [3] = biological target: Histamine H3 receptor (Homo sapiens, UniProt Q9Y5N1); assay: Displacement of [3H]histamine from human H3 receptor expressed in HEK cell membranes; parameters: species or system HEK293
Sequence of Histamine H3 receptor (Homo sapiens, UniProt Q9Y5N1) (Q9Y5N1 whole entry): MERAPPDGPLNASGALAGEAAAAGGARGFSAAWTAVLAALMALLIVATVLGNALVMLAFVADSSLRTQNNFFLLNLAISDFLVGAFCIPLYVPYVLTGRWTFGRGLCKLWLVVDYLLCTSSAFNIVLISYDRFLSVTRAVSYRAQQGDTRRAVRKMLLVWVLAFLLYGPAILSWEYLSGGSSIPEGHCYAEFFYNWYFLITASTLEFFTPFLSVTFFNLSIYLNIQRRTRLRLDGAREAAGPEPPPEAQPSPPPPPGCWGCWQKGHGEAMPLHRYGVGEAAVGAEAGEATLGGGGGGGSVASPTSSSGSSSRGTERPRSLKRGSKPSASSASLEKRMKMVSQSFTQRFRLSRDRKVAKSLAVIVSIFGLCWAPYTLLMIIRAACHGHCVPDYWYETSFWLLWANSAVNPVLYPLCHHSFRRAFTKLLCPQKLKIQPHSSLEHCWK

Histamine H1 receptor [4] = biological target: Histamine H1 receptor (Homo sapiens, UniProt P35367); assay: Displacement of [3H]histamine from human H1 receptor expressed in HEK cell membranes; parameters: species or system HEK293
Sequence of Histamine H1 receptor (Homo sapiens, UniProt P35367) (P35367 whole entry): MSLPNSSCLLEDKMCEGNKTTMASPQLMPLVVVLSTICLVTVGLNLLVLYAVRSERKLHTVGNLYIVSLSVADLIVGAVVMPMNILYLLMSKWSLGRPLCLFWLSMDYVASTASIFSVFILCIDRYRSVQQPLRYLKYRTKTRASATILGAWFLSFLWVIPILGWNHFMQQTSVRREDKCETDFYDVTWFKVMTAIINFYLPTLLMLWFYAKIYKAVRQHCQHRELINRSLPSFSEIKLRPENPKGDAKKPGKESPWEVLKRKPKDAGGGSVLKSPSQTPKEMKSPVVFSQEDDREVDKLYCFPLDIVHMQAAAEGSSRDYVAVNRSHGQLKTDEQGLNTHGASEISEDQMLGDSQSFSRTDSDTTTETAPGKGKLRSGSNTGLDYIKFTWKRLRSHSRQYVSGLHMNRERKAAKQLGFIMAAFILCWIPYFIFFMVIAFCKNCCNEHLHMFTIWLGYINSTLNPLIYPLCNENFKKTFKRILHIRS

[5] = biological target: Histamine H2 receptor (Homo sapiens) (UniProt P25021); assay: Displacement of cimetidine from H2 receptor at 10 uM
Sequence of Histamine H2 receptor (Homo sapiens) (P25021 whole entry): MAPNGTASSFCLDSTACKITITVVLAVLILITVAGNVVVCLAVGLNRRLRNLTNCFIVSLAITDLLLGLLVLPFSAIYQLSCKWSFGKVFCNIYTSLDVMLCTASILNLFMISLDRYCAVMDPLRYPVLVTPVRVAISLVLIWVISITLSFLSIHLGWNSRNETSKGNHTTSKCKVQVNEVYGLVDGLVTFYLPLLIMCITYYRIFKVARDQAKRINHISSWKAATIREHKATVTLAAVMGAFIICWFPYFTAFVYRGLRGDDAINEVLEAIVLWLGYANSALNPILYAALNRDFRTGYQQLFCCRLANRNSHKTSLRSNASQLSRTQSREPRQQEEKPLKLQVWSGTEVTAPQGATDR
In short: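 Single test concentration of 10 μM, run in duplicate. Result given as percentage displacement of cimetidine binding at the H2 receptor; assay carried out by a contract laboratory.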

Histamine H4 receptor [6] = biological target: T1, Histamine H4 receptor; assay: Antagonist activity at human H4 receptor expressed in HEK293T cells assessed as inhibition of histamine-induced [35S]GTPgammaS binding; format: functional, cell-based, HEK-293T
Histamine H4 receptor [7] = biological target: T2, Histamine H4 receptor (Mus musculus, UniProt Q91ZY2); assay: Displacement of [3H]histamine from mouse H4R
T2 sequence (Q91ZY2 whole entry): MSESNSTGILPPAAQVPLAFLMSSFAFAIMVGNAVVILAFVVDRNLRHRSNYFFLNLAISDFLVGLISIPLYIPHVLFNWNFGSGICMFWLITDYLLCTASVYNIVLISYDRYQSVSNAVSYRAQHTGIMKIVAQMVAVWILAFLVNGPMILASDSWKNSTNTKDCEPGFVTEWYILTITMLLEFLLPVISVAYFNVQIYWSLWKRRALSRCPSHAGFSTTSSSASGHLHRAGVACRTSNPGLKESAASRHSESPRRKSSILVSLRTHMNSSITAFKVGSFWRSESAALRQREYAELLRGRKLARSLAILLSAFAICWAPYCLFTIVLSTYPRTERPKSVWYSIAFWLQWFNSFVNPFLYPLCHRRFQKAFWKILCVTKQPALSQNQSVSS

[8] = Metabolic stability in human liver microsomes assessed as compound remaining after 60 mins; format: ADME, Microsome; conditions: read-out: Stability
In short: (§1)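 Liver microsomes (human, mouse or rat) incubated with compound for 60 min. Read-out is percentage of parent compound remaining; assay carried out by a contract laboratory.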

[9] = Metabolic stability in mouse liver microsomes assessed as compound remaining after 60 mins; format: ADME, Microsome; conditions: read-out: Stability
In short: as §1

[10] = Metabolic stability in rat liver microsomes assessed as compound remaining after 60 mins; format: ADME, Microsome; conditions: read-out: Stability
In short: as §1

[11] = Oral bioavailability in mouse; format: ADME, organism-based; conditions: in vivo
[12] = Half life in mouse; format: ADME, organism-based; conditions: in vivo
Histamine H1 receptor [13] = biological target: Histamine H1 receptor (Rattus norvegicus, UniProt P31390); assay: Displacement of [3H]histamine from rat H1R
Sequence of Histamine H1 receptor (Rattus norvegicus, UniProt P31390) (P31390 whole entry): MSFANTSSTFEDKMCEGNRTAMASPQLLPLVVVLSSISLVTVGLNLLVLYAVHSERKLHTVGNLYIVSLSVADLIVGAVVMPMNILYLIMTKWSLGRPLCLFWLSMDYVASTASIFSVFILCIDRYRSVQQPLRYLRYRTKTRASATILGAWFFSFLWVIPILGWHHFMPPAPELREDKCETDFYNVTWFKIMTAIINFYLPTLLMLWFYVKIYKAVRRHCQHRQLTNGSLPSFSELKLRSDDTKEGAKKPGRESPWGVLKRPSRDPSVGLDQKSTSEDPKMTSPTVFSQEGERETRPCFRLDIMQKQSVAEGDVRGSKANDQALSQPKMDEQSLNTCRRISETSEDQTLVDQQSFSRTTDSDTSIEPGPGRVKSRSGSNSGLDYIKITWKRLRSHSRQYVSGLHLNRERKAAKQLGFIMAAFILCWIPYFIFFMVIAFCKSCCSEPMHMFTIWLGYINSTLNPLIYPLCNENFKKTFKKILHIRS

Histamine H3 receptor [14] = biological target: Histamine H3 receptor (Rattus norvegicus, UniProt Q9QYN8); assay: Displacement of [3H]histamine from rat H3R
Sequence of Histamine H3 receptor (Rattus norvegicus, UniProt Q9QYN8) (Q9QYN8 whole entry): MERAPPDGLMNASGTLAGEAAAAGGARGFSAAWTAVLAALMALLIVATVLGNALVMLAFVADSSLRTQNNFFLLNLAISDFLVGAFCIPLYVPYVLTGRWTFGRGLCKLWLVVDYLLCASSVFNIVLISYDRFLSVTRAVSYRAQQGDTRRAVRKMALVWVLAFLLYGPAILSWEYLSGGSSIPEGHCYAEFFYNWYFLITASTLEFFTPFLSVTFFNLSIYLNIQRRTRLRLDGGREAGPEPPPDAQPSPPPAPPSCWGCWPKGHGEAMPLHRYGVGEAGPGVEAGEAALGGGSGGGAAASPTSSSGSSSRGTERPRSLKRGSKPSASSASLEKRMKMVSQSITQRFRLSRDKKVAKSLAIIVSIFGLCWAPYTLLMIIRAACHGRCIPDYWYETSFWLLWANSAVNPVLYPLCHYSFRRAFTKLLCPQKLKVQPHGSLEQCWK

Histamine H4 receptor [15] = biological target: Histamine H4 receptor (Rattus norvegicus, UniProt Q91ZY1); assay: Displacement of [3H]histamine from rat H4R
Sequence of Histamine H4 receptor (Rattus norvegicus, UniProt Q91ZY1) (Q91ZY1 whole entry): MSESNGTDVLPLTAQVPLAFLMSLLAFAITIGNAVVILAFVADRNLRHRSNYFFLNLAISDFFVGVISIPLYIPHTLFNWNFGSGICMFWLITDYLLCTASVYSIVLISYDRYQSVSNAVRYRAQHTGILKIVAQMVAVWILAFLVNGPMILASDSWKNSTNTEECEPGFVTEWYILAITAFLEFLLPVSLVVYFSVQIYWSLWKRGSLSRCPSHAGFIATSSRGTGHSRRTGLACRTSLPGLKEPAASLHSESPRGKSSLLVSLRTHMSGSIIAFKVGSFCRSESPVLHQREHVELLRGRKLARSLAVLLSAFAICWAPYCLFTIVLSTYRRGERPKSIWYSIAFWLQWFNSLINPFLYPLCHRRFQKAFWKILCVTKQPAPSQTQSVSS

Histamine H3 receptor [16] = biological target: Histamine H3 receptor (Mus musculus, UniProt P58406); assay: Displacement of [3H]histamine from mouse H3R
Sequence of Histamine H3 receptor (Mus musculus, UniProt P58406) (P58406 whole entry): as the sequence (Q9QYN8 whole entry) above, with T15A, A286T, A290G, R387H, I389V counted along it

T1 sequence (Q9H3N8 whole entry): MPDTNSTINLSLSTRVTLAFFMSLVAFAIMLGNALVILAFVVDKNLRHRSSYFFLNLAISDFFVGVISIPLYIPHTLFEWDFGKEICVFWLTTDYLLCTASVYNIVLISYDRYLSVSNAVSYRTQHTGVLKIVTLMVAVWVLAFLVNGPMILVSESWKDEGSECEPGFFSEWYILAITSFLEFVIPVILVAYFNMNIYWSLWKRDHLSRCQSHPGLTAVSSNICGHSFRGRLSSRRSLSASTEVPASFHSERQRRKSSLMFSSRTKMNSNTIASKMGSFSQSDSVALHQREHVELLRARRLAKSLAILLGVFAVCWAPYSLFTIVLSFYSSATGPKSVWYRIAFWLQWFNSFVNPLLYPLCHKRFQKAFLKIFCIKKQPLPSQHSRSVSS

Row | SMILES | Ki (Histamine H4 receptor [2]) | Ki (Histamine H1 receptor [4]) | IC50 (Histamine H4 receptor [6]) | Ki (Histamine H4 receptor [6]) | further results
1 | CN1CCN(C(=O)c2nc3ccc(Cl)cc3[nH]2)CC1 | – | – | – | – | T1/2 (Histamine H4 receptor [1]): 25.6 min
2 | Nc1nc2c(c(N3CCNCC3)n1)CCC1=C2[C@H]2CCCC[C@H]2O1 | 6 nM | – | – | – | –
3 | CN1CCN(c2ccnc(N)n2)CC1 | 31 nM | – | – | – | –
4 | CC(=O)c1cccc(-c2cccc3c(N4CCN(C)CC4)nc(N)nc23)c1 | 676 nM | – | – | – | –
5 | CN1CCN(c2nc(N)nc3ccccc23)CC1 | 32 nM | – | – | – | –
6 | Cc1ccc2nc(N)nc(N3CCN(C)CC3)c2c1 | 649 nM | – | – | – | –
7 | CN1CCN(c2nc(N)nc3cc(-c4ccoc4)ccc23)CC1 | – | 7370 nM | 47 nM | 4 nM | Ki (Histamine H3 receptor [3]): 188 nM; Activity [5]: 54%
8 | CN1CCN(c2nc(N)nc3cc(-c4ccsc4)ccc23)CC1 | 4 nM | 2800 nM | 46 nM | 3 nM | Ki (Histamine H3 receptor [3]): 63 nM; Activity [5]: 74%
9 | CC(=O)c1cccc(-c2ccc3c(N4CCN(C)CC4)nc(N)nc3c2)c1 | 15 nM | – | – | – | –
10 | Nc1nc(N2CCNCC2)c2ccc(-c3ccco3)cc2n1 | 16 nM | 10500 nM | 106 nM | 7 nM | Ki (Histamine H4 receptor [7]): 23 nM; remaining at 1 h [8]: 96%; remaining at 1 h [9]: 80%; remaining at 1 h [10]: 83%; bioavailability [11]: 47%; half-life [12]: 412 min; Ki (Histamine H1 receptor [13]): 3600 nM; Ki (Histamine H3 receptor [14]): 2560 nM; Ki (Histamine H4 receptor [15]): 174 nM; Ki (Histamine H3 receptor [16]): 1070 nM; T1/2 (Histamine H4 receptor [1]): 4.1 min
11 | CN1CCN(c2ncnc3ccccc23)CC1 | 328 nM | – | – | – | –
12 | CN1CCN(c2nc(N)nc3cc(-c4ccco4)ccc23)CC1 | 5 nM | 6420 nM | 83 nM | 5 nM | Ki (Histamine H3 receptor [3]): 98 nM; Activity [5]: 51%
13 | CN1CCN(c2nc3cc(Cl)c(Cl)cc3[nH]c2=O)CC1 | 6 nM | – | – | – | –
